Reference: ChEMBL document CHEMBL2346608, “New annelated thieno[2,3-e][1,2,3]triazolo[1,5-a]pyrimidines, with potent anticancer activity, designed through VLAK protocol” (2013)

Tests used:
Format in all cases: functional
MCF7 = experiment: Antiproliferative activity against human MCF7 cells after 48 hrs by sulforhodamine B assay; settings: MCF7, 48 h
Procedure, shortened: (§1)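 Cells grown in RPMI 1640 with 5% FBS and 2 mM L-glutamine, plated at 5000–40,000 cells/well and preincubated 24 h at 37 °C, 5% CO2. Five drug concentrations (10-fold or ½-log dilutions from DMSO stocks) applied for 48 h. TCA-fixed (final 10% adherent, 16% suspension), SRB-stained, A515 read. Growth versus time-zero and control wells gave GI50, TGI, LC50.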

NCI/ADR-RES = experiment: Antiproliferative activity against human NCI/ADR-RES cells after 48 hrs by sulforhodamine B assay; procedure, shortened: as §1
SNB-75 = experiment: Antiproliferative activity against human SNB75 cells after 48 hrs by sulforhodamine B assay; settings: SNB-75, 48 h
Procedure, shortened: (§2)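 Cells in RPMI 1640 with 5% FBS and 2 mM L-glutamine were seeded at 5000–40,000/well according to doubling time and preincubated 24 h at 37 °C in 5% CO2. Time-zero plates were TCA-fixed when drug was added. Five 10-fold or ½-log dilutions from DMSO stocks were added for 48 h. After SRB staining, A515 was read and GI50 derived from [(Ti−Tz)/(C−Tz)]×100 = 50.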

HCT-15 = experiment: Antiproliferative activity against human HCT15 cells after 48 hrs by sulforhodamine B assay; settings: HCT-15, 48 h; procedure, shortened: as §1
UACC-257 = experiment: Antiproliferative activity against human UACC257 cells after 48 hrs by sulforhodamine B assay; settings: UACC-257, 48 h; procedure, shortened: as §2
MOLT-4 = experiment: Antiproliferative activity against human MOLT4 cells after 48 hrs by sulforhodamine B assay; settings: MOLT-4, 48 h; procedure, shortened: as §1
SF-268 = experiment: Antiproliferative activity against human SF268 cells after 48 hrs by sulforhodamine B assay; settings: SF-268, 48 h; procedure, shortened: as §1
OVCAR-5 = experiment: Antiproliferative activity against human OVCAR5 cells after 48 hrs by sulforhodamine B assay; settings: OVCAR-5, 48 h; procedure, shortened: as §1
SK-MEL-5 = experiment: Antiproliferative activity against human SK-MEL-5 cells after 48 hrs by sulforhodamine B assay; settings: SK-MEL-5, 48 h; procedure, shortened: as §1
OVCAR-3 = experiment: Antiproliferative activity against human OVCAR3 cells after 48 hrs by sulforhodamine B assay; settings: OVCAR-3, 48 h; procedure, shortened: as §1
A549 = experiment: Antiproliferative activity against human A549 cells after 48 hrs by sulforhodamine B assay; settings: A549, 48 h; procedure, shortened: as §1
T47D = experiment: Antiproliferative activity against human T47D cells after 48 hrs by sulforhodamine B assay; procedure, shortened: as §2
RPMI-8226 = experiment: Antiproliferative activity against human RPMI8226 cells after 48 hrs by sulforhodamine B assay; settings: RPMI-8226, 48 h; procedure, shortened: as §1
OVCAR-4 = experiment: Antiproliferative activity against human OVCAR4 cells after 48 hrs by sulforhodamine B assay; settings: OVCAR-4, 48 h; procedure, shortened: as §1
NCI-H460 = experiment: Antiproliferative activity against human NCI-H460 cells after 48 hrs by sulforhodamine B assay; settings: NCI-H460, 48 h; procedure, shortened: as §1
LOX IMVI = experiment: Antiproliferative activity against human LOXIMVI cells after 48 hrs by sulforhodamine B assay; procedure, shortened: as §1
[1] = Antiproliferative activity against human EKVX cells after 48 hrs by sulforhodamine B assay; procedure, shortened: as §1
MDA-MB-468 = experiment: Antiproliferative activity against human MDA-MB-468 cells after 48 hrs by sulforhodamine B assay; settings: MDA-MB-468, 48 h; procedure, shortened: as §1
HCT-116 = experiment: Antiproliferative activity against human HCT116 cells after 48 hrs by sulforhodamine B assay; settings: HCT-116, 48 h; procedure, shortened: as §1
U-251 = experiment: Antiproliferative activity against human U251 cells after 48 hrs by sulforhodamine B assay; settings: U-251, 48 h; procedure, shortened: as §2
SK-MEL-28 = experiment: Antiproliferative activity against human SK-MEL-28 cells after 48 hrs by sulforhodamine B assay; settings: SK-MEL-28, 48 h; procedure, shortened: as §1
HT-29 = experiment: Antiproliferative activity against human HT-29 cells after 48 hrs by sulforhodamine B assay; settings: HT-29, 48 h; procedure, shortened: as §1
NCI-H322M = experiment: Antiproliferative activity against human NCI-H322M cells after 48 hrs by sulforhodamine B assay; procedure, shortened: as §1
DU-145 = experiment: Antiproliferative activity against human DU145 cells after 48 hrs by sulforhodamine B assay; settings: DU-145, 48 h; procedure, shortened: as §1
ACHN = experiment: Antiproliferative activity against human ACHN cells after 48 hrs by sulforhodamine B assay; procedure, shortened: as §1
786-0 = experiment: Antiproliferative activity against human 786-0 cells after 48 hrs by sulforhodamine B assay; settings: 786-0, 48 h; procedure, shortened: as §1
Malme-3M = experiment: Antiproliferative activity against human MALME-3M cells after 48 hrs by sulforhodamine B assay; procedure, shortened: as §1
SW-620 = experiment: Antiproliferative activity against human SW620 cells after 48 hrs by sulforhodamine B assay; settings: SW-620, 48 h; procedure, shortened: as §2
CAKI-1 = experiment: Antiproliferative activity against human CAKI-1 cells after 48 hrs by sulforhodamine B assay; settings: CAKI-1, 48 h; procedure, shortened: as §1
[2] = read-out: pLC50 (the source's name) (converted)

Work on `O=C(CCCn1c(=O)c2sc3ncccc3c2n2nnc(-c3ccccc3)c12)NCCc1c[nH]cn1` yielded a GI50 (MCF7) of 17.8 µM, an LC50 (MCF7) of over 100 µM and a TGI (MCF7; read-out: pTGI (converted)) of over 100 µM. The GI50 (NCI/ADR-RES) was 33.9 µM, the LC50 (NCI/ADR-RES) was over 100 µM and the TGI (NCI/ADR-RES; read-out: pTGI (converted)) was over 100 µM. For the same compound, the GI50 (SNB-75) was 15.1 µM, the LC50 (concentration killing 50% of starting cells) (SNB-75) was 55 µM and the TGI (SNB-75; read-out: pTGI (converted)) was 28.8 µM. For the same compound, the GI50 (HCT-15) was 5.75 µM, the LC50 (HCT-15) was over 100 µM and the TGI (HCT-15; read-out: pTGI (converted)) was over 100 µM. It also gave a GI50 (UACC-257) of 18.2 µM, an LC50 (UACC-257) of 69.2 µM and a TGI (UACC-257; read-out: pTGI (converted)) of 35.5 µM. The GI50 (MOLT-4) was 2240 nM, the LC50 (MOLT-4) was over 100 µM and the TGI (MOLT-4; read-out: pTGI (converted)) was 24 µM. For the same compound, the GI50 (SF-268) was 11.7 µM, the LC50 (SF-268) was 72.4 µM and the TGI (SF-268; read-out: pTGI (converted)) was 28.8 µM. The GI50 (OVCAR-5) was 11.5 µM, the LC50 (OVCAR-5) was 93.3 µM and the TGI (OVCAR-5; read-out: pTGI (converted)) was 32.4 µM. The GI50 (SK-MEL-5) was 16.2 µM, the LC50 (SK-MEL-5) was over 100 µM and the TGI (SK-MEL-5; read-out: pTGI (converted)) was over 100 µM. The GI50 (OVCAR-3) was 11 µM, the LC50 (OVCAR-3) was 50.1 µM and the TGI (OVCAR-3; read-out: pTGI (converted)) was 23.4 µM. It also gave a GI50 (A549) of 8.71 µM, an LC50 (A549) of over 100 µM and a TGI (A549; read-out: pTGI (converted)) of 34.7 µM. For the same compound, the GI50 (T47D) was 1860 nM, the LC50 (T47D) was 64.6 µM and the TGI (T47D; read-out: pTGI (converted)) was 21.4 µM. For the same compound, the GI50 (RPMI-8226) was 5.13 µM, the CC50 (RPMI-8226; [2]) was over 100 µM and the TGI (RPMI-8226; read-out: pTGI (converted)) was 35.5 µM. For the same compound, the GI50 (OVCAR-4) was 15.5 µM, the LC50 (concentration killing 50% of cells) (OVCAR-4) was 67.6 µM and the TGI (OVCAR-4; read-out: pTGI (converted)) was 32.4 µM. For the same compound, the GI50 (NCI-H460) was 3.63 µM, the LC50 (NCI-H460) was 42.7 µM and the TGI (NCI-H460; read-out: pTGI (converted)) was 13.2 µM. It also gave a GI50 (LOX IMVI) of 12.3 µM, a CC50 (LOX IMVI; [2]) of 57.5 µM and a TGI (LOX IMVI; read-out: pTGI (converted)) of 26.3 µM. For the same compound, the GI50 [1] was 15.1 µM, the LC50 [1] was over 100 µM and the TGI ([1]; read-out: pTGI (converted)) was 44.7 µM. For the same compound, the GI50 (MDA-MB-468) was 8.13 µM, the LC50 (MDA-MB-468) was 79.4 µM and the TGI (MDA-MB-468; read-out: pTGI (converted)) was 27.5 µM. For the same compound, the GI50 (HCT-116) was 380 nM, the LC50 (HCT-116) was 38.9 µM and the TGI (HCT-116; read-out: pTGI (converted)) was 10 µM. It also gave a GI50 (U-251) of 1290 nM, an LC50 (U-251) of 45.7 µM and a TGI (U-251; read-out: pTGI (converted)) of 14.8 µM. It also gave a GI50 (SK-MEL-28) of 17 µM, an LC50 (SK-MEL-28) of 72.4 µM and a TGI (SK-MEL-28; read-out: pTGI (converted)) of 34.7 µM. The GI50 (HT-29) was 3.89 µM, the LC50 (HT-29) was over 100 µM and the TGI (HT-29; read-out: pTGI (converted)) was 55 µM. The GI50 (NCI-H322M) was 14.8 µM, the LC50 (NCI-H322M) was 89.1 µM and the TGI (NCI-H322M; read-out: pTGI (converted)) was 36.3 µM. The GI50 (DU-145) was 2750 nM, the LC50 (DU-145) was 61.7 µM and the TGI (DU-145; read-out: pTGI (converted)) was 19.5 µM. The GI50 (ACHN) was 15.5 µM, the LC50 (50% lethal concentration) (ACHN) was 63.1 µM and the TGI (ACHN; read-out: pTGI (converted)) was 30.9 µM. For the same compound, the GI50 (786-0) was 12.6 µM, the CC50 (786-0; [2]) was 52.5 µM and the TGI (786-0; read-out: pTGI (converted)) was 25.7 µM. It also gave a GI50 (Malme-3M) of 18.2 µM, an LC50 (Malme-3M) of 75.9 µM and a TGI (Malme-3M; read-out: pTGI (converted)) of 37.2 µM. For the same compound, the GI50 (SW-620) was 331 nM, the LC50 (SW-620) was 61.7 µM and the TGI (SW-620; read-out: pTGI (converted)) was 14.5 µM. For the same compound, the GI50 (CAKI-1) was 2880 nM, the CC50 (CAKI-1; [2]) was 72.4 µM and the TGI (CAKI-1; read-out: pTGI (converted)) was 14.5 µM.
